Test results as given in ChEMBL document CHEMBL1148485, “Synthesis and biological evaluation of new selective cytotoxic cyclolignans derived from podophyllotoxin” (J Med Chem, 2004).

Columns and labels:
[1] = system: A549; test: In vitro cytotoxicity against A-549 (human lung carcinoma) cell line.; type: functional, cell-based
[2] = system: HT-29; test: In vitro cytotoxicity against HT-29 (human colon carcinoma) cell line.; type: functional, cell-based
[3] = system: SK-MEL-28; test: Tested in vitro for antineoplastic activity against MEL-28 (human melanoma) tumor cell line; type: functional, cell-based
Outline: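 MEL-28 cells seeded at 2 × 10^4 cells/well in MEM–10% FCS containing graded compound concentrations. Incubated 4 days at 37 °C, 10% CO2, 98% humidity. Stained with crystal violet and inhibition judged against untreated controls, which were kept in exponential growth. Mean of duplicate wells.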

[4] = Selectivity index is the ratio of IC50 of P-388 cell line to that of HT-29; type: functional
[5] = system: P388; test: Tested in vitro for antineoplastic activity against P-388 (lymphoid neoplasm from DBA/2 mouse) tumor cell line; type: functional, cell-based
Outline: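 P-388 cells seeded at 1 × 10^4 cells/well in MEM–10% FCS containing graded compound concentrations. Incubated 4 days at 37 °C, 10% CO2, 98% humidity. Inhibition scored by inverted microscopy against untreated controls, which were kept in exponential growth. Mean of duplicate wells.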

[6] = system: HeLa; test: Tested for effect of compound on G2/M cell cycle phase and apoptosis in HeLa cells at a dose of 10E-6 for 48 hr; type: functional, Homo sapiens
Outline: (§1)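 HeLa cells were grown in DMEM with 10% heat-inactivated FCS and 2 mM L-glutamine at 37 °C in 5% CO2. They were exposed to 10^-6 to 10^-8 M for 24, 48 or 72 h. Then (3-5)×10^5 cells were fixed overnight in 70% ethanol at 4 °C, PBS-washed, and given 1 mg/mL RNase A plus 20 µg/mL propidium iodide for 1 h at room temperature. DNA content was read by flow cytometry. Sub-G1 (hypodiploid) % counted as apoptotic. Untreated controls were run in parallel. Representative of three independent experiments.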

[7] = system: HeLa; test: Tested for effect of compound on Sub-G1 cell cycle phase and apoptosis in HeLa cells at a dose of 10E-6 for 24 hr; type: functional, Homo sapiens
Outline: (§2)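 HeLa cells grown in DMEM with 10% heat-inactivated FCS, 2 mM L-glutamine, penicillin and gentamicin at 37 °C, 5% CO2. Exposed to compound at 10^-6 to 10^-8 M for 24, 48 or 72 h, untreated controls run in parallel. (3-5) × 10^5 cells fixed overnight in 70% ethanol at 4 °C, then RNase A plus propidium iodide. Phase fractions measured by flow cytometry, with sub-G1 (hypodiploid) cells counted as apoptotic. Three independent experiments.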

[8] = system: HeLa; test: Tested for effect of compound on Sub-G1 cell cycle phase and apoptosis in HeLa cells at a dose of 10E-6 for 48 hr; type: functional, Homo sapiens; outline: as §2
[9] = system: HeLa; test: Tested for effect of compound on Sub-G1 cell cycle phase and apoptosis in HeLa cells at a dose of 10E-6 for 72 hr; type: functional, Homo sapiens; outline: as §2
[10] = system: HeLa; test: Tested for effect of compound on Sub-G1 cell cycle phase and apoptosis in HeLa cells at a dose of 10E-7 for 24 hr; type: functional, Homo sapiens; outline: as §2
[11] = system: HeLa; test: Tested for effect of compound on Sub-G1 cell cycle phase and apoptosis in HeLa cells at a dose of 10E-7 for 48 hr; type: functional, Homo sapiens; outline: as §2
[12] = system: HeLa; test: Tested for effect of compound on Sub-G1 cell cycle phase and apoptosis in HeLa cells at a dose of 10E-7 for 72 hr; type: functional, Homo sapiens; outline: as §2
[13] = system: HeLa; test: Tested for effect of compound on Sub-G1 cell cycle phase and apoptosis in HeLa cells at a dose of 10E-8 for 24 hr; type: functional, Homo sapiens; outline: as §2
[14] = system: HeLa; test: Tested for effect of compound on Sub-G1 cell cycle phase and apoptosis in HeLa cells at a dose of 10E-8 for 48 hr; type: functional, Homo sapiens; outline: as §2
[15] = system: HeLa; test: Tested for effect of compound on Sub-G1 cell cycle phase and apoptosis in HeLa cells at a dose of 10E-8 for 72 hr; type: functional, Homo sapiens; outline: as §2
[16] = system: HeLa; test: Tested for effect of compound on G2/M cell cycle phase and apoptosis in HeLa cells at a dose of 10E-8 for 24 hr; type: functional, Homo sapiens; outline: as §2
[17] = system: HeLa; test: Tested for effect of compound on G2/M cell cycle phase and apoptosis in HeLa cells at a dose of 10E-8 for 48 hr; type: functional, Homo sapiens; outline: as §2
[18] = system: HeLa; test: Tested for effect of compound on G2/M cell cycle phase and apoptosis in HeLa cells at a dose of 10E-8 for 72 hr; type: functional, Homo sapiens; outline: as §2
[19] = system: HeLa; test: Tested for effect of compound on S cell cycle phase and apoptosis in HeLa cells at a dose of 10E-6 for 24 hr; type: functional, Homo sapiens; outline: as §2
[20] = system: HeLa; test: Tested for effect of compound on S cell cycle phase and apoptosis in HeLa cells at a dose of 10E-6 for 48 hr; type: functional, Homo sapiens; outline: as §2
[21] = system: HeLa; test: Tested for effect of compound on S cell cycle phase and apoptosis in HeLa cells at a dose of 10E-6 for 72 hr; type: functional, Homo sapiens; outline: as §2
[22] = system: HeLa; test: Tested for effect of compound on S cell cycle phase and apoptosis in HeLa cells at a dose of 10E-7 for 24 hr; type: functional, Homo sapiens; outline: as §2
[23] = system: HeLa; test: Tested for effect of compound on S cell cycle phase and apoptosis in HeLa cells at a dose of 10E-7 for 48 hr; type: functional, Homo sapiens; outline: as §2
[24] = system: HeLa; test: Tested for effect of compound on S cell cycle phase and apoptosis in HeLa cells at a dose of 10E-7 for 72 hr; type: functional, Homo sapiens; outline: as §2
[25] = system: HeLa; test: Tested for effect of compound on S cell cycle phase and apoptosis in HeLa cells at a dose of 10E-8 for 24 hr; type: functional, Homo sapiens; outline: as §2
[26] = system: HeLa; test: Tested for effect of compound on S cell cycle phase and apoptosis in HeLa cells at a dose of 10E-8 for 48 hr; type: functional, Homo sapiens; outline: as §2
[27] = system: HeLa; test: Tested for effect of compound on S cell cycle phase and apoptosis in HeLa cells at a dose of 10E-8 for 72 hr; type: functional, Homo sapiens; outline: as §2
[28] = system: HeLa; test: Tested for effect of compound on G0/G1 cell cycle phase and apoptosis in HeLa cells at a dose of 10E-6 for 24 hr; type: functional, Homo sapiens; outline: as §1
[29] = system: HeLa; test: Tested for effect of compound on G0/G1 cell cycle phase and apoptosis in HeLa cells at a dose of 10E-6 for 48 hr; type: functional, Homo sapiens; outline: as §1
[30] = system: HeLa; test: Tested for effect of compound on G0/G1 cell cycle phase and apoptosis in HeLa cells at a dose of 10E-6 for 72 hr; type: functional, Homo sapiens; outline: as §1
[31] = system: HeLa; test: Tested for effect of compound on G0/G1 cell cycle phase and apoptosis in HeLa cells at a dose of 10E-7 for 24 hr; type: functional, Homo sapiens; outline: as §1
[32] = system: HeLa; test: Tested for effect of compound on G0/G1 cell cycle phase and apoptosis in HeLa cells at a dose of 10E-7 for 48 hr; type: functional, Homo sapiens; outline: as §1
[33] = system: HeLa; test: Tested for effect of compound on G0/G1 cell cycle phase and apoptosis in HeLa cells at a dose of 10E-7 for 72 hr; type: functional, Homo sapiens; outline: as §1
[34] = system: HeLa; test: Tested for effect of compound on G0/G1 cell cycle phase and apoptosis in HeLa cells at a dose of 10E-8 for 24 hr; type: functional, Homo sapiens; outline: as §1
[35] = system: HeLa; test: Tested for effect of compound on G0/G1 cell cycle phase and apoptosis in HeLa cells at a dose of 10E-8 for 48 hr; type: functional, Homo sapiens; outline: as §1
[36] = system: HeLa; test: Tested for effect of compound on G0/G1 cell cycle phase and apoptosis in HeLa cells at a dose of 10E-8 for 72 hr; type: functional, Homo sapiens; outline: as §1
[37] = system: HeLa; test: Tested for effect of compound on G2/M cell cycle phase and apoptosis in HeLa cells at a dose of 10E-6 for 24 hr; type: functional, Homo sapiens; outline: as §1
[38] = system: HeLa; test: Tested for effect of compound on G2/M cell cycle phase and apoptosis in HeLa cells at a dose of 10E-6 for 72 hr; type: functional, Homo sapiens; outline: as §2
[39] = system: HeLa; test: Tested for effect of compound on G2/M cell cycle phase and apoptosis in HeLa cells at a dose of 10E-7 for 24 hr; type: functional, Homo sapiens; outline: as §2
[40] = system: HeLa; test: Tested for effect of compound on G2/M cell cycle phase and apoptosis in HeLa cells at a dose of 10E-7 for 48 hr; type: functional, Homo sapiens; outline: as §2
[41] = system: HeLa; test: Tested for effect of compound on G2/M cell cycle phase and apoptosis in HeLa cells at a dose of 10E-7 for 72 hr; type: functional, Homo sapiens; outline: as §2

COC(=O)[C@@H]1C(/C=N/c2nccs2)=Cc2cc3c(cc2C1c1cc(OC)c(OC)c(OC)c1)OCO3 (some centres undefined)
IC50 ([1]; Homo sapiens, A549): 250 nM
IC50 ([2]; Homo sapiens, HT-29): 25 nM
IC50 [3]: 250 nM
Selectivity index [4]: 8
IC50 [5]: 200 nM

CC/N=C/C1=Cc2cc3c(cc2[C@@H](c2cc(OC)c(OC)c(OC)c2)[C@@H]1C(=O)OC)OCO3 (stereo in doubt; 11)
IC50 ([1]; a549): 110 nM
IC50 ([2]; ht-29): 34 nM

COC(=O)[C@@H]1C(/C=N/C2CCCCC2)=Cc2cc3c(cc2C1c1cc(OC)c(OC)c(OC)c1)OCO3 (some centres undefined)
IC50 ([1]; Homo sapiens, A549): 250 nM
IC50 ([2]; Homo sapiens, HT-29): 25 nM
IC50 [3]: 490 nM
Selectivity index [4]: 80
IC50 [5]: 2000 nM

COC(=O)[C@@H]1C(/C=N/c2cc(C)c(C)cc2N)=Cc2cc3c(cc2C1c1cc(OC)c(OC)c(OC)c1)OCO3 (some centres undefined)
IC50 ([1]; Homo sapiens, A549): 900 nM
IC50 ([2]; Homo sapiens, HT-29): 200 nM
IC50 [3]: 900 nM
Selectivity index [4]: 4.5
IC50 [5]: 900 nM

CCC/N=C/C1=Cc2cc3c(cc2C(c2cc(OC)c(OC)c(OC)c2)[C@@H]1C(=O)OC)OCO3 (some centres undefined)
IC50 ([1]; Homo sapiens, A549): 110 nM
IC50 ([2]; Homo sapiens, HT-29): 10 nM
Selectivity index [4]: 110
IC50 [5]: 1100 nM

COC(=O)[C@@H]1C(C=O)=Cc2cc3c(cc2[C@H]1c1cc(OC)c(OC)c(OC)c1)OCO3
IC50 ([1]; Homo sapiens, A549): 120 nM
Activity [6]: 44.8%
IC50 ([2]; Homo sapiens, HT-29): 12 nM
Activity [7]: 1.1%
Activity [8]: 28.9%
Activity [9]: 58.9%
Activity [10]: 1.4%
Activity [11]: 10.9%
Activity [12]: 50.1%
Activity [13]: 1.4%
Activity [14]: 1.5%
Activity [15]: 3.1%
Activity [16]: 24.3%
Activity [17]: 29.7%
Activity [18]: 39.3%
Activity [19]: 1.7%
Activity [20]: 9.3%
Activity [21]: 17.5%
Activity [22]: 10.4%
Activity [23]: 9.7%
Activity [24]: 17.3%
Activity [25]: 16.2%
Activity [26]: 10.1%
Activity [27]: 10.2%
Activity [28]: 1.2%
Activity [29]: 17%
Activity [30]: 14.1%
Activity [31]: 8.1%
Activity [32]: 11.2%
Activity [33]: 15.1%
Activity [34]: 58.1%
Activity [35]: 58.7%
Activity [36]: 47.4%
Activity [37]: 96%
Activity [38]: 9.5%
Activity [39]: 80.1%
Activity [40]: 68.2%
IC50 [3]: 230 nM
Selectivity index [4]: 19
IC50 [5]: 230 nM
Activity [41]: 17.5%

COC(=O)[C@@H]1C(C=O)=Cc2c(cc3c(c2OC)OCO3)[C@H]1c1cc(OC)c(OC)c(OC)c1
IC50 ([1]; Homo sapiens, A549): 220 nM
IC50 ([2]; Homo sapiens, HT-29): 20 nM
Selectivity index [4]: 55
IC50 [5]: 1100 nM

COC(=O)[C@@H]1C(/C=N/c2ccccc2O)=Cc2cc3c(cc2C1c1cc(OC)c(OC)c(OC)c1)OCO3 (some centres undefined)
IC50 ([1]; Homo sapiens, A549): > 9700 nM
IC50 ([2]; Homo sapiens, HT-29): 970 nM
IC50 [3]: > 9700 nM
